Experimental data taken from ChEMBL document CHEMBL1140441, “Design, synthesis, and activity of analogues of phosphinothricin as inhibitors of glutamine synthetase” (J Med Chem, 2005).

biological target: T1, Glutamine synthetase (Escherichia coli K-12, UniProt P0A9C5); experiment: Inhibitory concentration against glutamine synthetase incubated at 37 degree C for 20 minutes in pH 7.4
T1 sequence (P0A9C5 whole entry): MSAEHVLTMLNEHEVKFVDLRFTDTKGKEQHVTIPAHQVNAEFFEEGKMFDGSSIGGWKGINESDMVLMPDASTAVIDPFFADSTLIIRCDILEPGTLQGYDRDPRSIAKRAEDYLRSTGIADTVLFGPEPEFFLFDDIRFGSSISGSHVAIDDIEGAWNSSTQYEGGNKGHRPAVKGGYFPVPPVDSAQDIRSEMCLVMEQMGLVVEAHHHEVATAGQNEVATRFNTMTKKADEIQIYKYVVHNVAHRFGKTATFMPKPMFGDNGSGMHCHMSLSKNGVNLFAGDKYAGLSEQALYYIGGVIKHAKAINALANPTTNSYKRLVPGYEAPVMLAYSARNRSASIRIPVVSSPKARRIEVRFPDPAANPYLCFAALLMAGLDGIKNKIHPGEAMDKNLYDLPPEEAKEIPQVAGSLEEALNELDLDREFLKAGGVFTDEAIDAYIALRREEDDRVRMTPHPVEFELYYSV
In short: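 Fully activated E. coli strain W GS (30 pkat) in 50 mM Tris-HCl pH 7.4 with 100 mM glutamate, 5 mM ATP, 1 mM NH4Cl and 25 mM MgCl2, run at 37 °C for up to 20 min. Phosphate release was measured from the initial linear rate. IC50 came from linear regression of % control against log concentration.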

Compound | IC50 [µM]
NCP(=O)(O)CC[C@H](N)C(=O)O | 1
NCCP(=O)(O)CC[C@H](N)C(=O)O | 55
N[C@@H](CCP(=O)(O)CCC(=O)O)C(=O)O | 970
CP(=O)(O)CC[C@H](N)C(=O)O | 1.2
N[C@@H](CCP(=O)(O)CO)C(=O)O | 10.4
C[C@@H](N)P(=O)(O)CC[C@H](N)C(=O)O | 31
C[C@H](N)P(=O)(O)CC[C@H](N)C(=O)O (mixture of isomers) | 33

biological target: T1, Glutamine synthetase; experiment: (§1) Binding affinity towards glutamine synthetase
In short: (§2)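 E. coli strain W glutamine synthetase (fully activated), full forward reaction read by inorganic phosphate release at 37 °C, pH 7.4 Tris-HCl. Glutamate was varied from 15 to 80 mM, with ATP and NH4Cl fixed at standard levels. At least four inhibitor levels were tested, each dose at least in triplicate. Ki came from Lineweaver–Burk plots and is given as mean ± SEM.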

Compound | Ki [µM]
NCP(=O)(O)CC[C@H](N)C(=O)O | 0.59
NCCP(=O)(O)CC[C@H](N)C(=O)O | 13
N[C@@H](CCP(=O)(O)CCC(=O)O)C(=O)O | 150
CP(=O)(O)CC[C@H](N)C(=O)O | 0.6
N[C@@H](CCP(=O)(O)CO)C(=O)O | 2.1
C[C@@H](N)P(=O)(O)CC[C@H](N)C(=O)O | 3.4
C[C@H](N)P(=O)(O)CC[C@H](N)C(=O)O (mixture of isomers) | 3.7

biological target: T1, Glutamine synthetase; experiment: as §1; in short: as §2

Compound | Ki [µM]
NCP(=O)(O)CC[C@H](N)C(=O)O | 0.59
NCCP(=O)(O)CC[C@H](N)C(=O)O | 13
N[C@@H](CCP(=O)(O)CCC(=O)O)C(=O)O | 147
CP(=O)(O)CC[C@H](N)C(=O)O | 0.6
N[C@@H](CCP(=O)(O)CO)C(=O)O | 2.1
C[C@@H](N)P(=O)(O)CC[C@H](N)C(=O)O | 3.4
C[C@H](N)P(=O)(O)CC[C@H](N)C(=O)O (mixture of isomers) | 3.7
